In ChEMBL document CHEMBL5356993, “Novel pyrazolo[3,4-d]pyrimidine derivatives: design, synthesis, anticancer evaluation, VEGFR-2 inhibition, and antiangiogenic activity” (RSC Med Chem, 2023) one finds inhibition of growth data, which are given here for 1 molecule.

The structures appear in SMILES notation.

In one experiment the test system is OVCAR-5. The experiment can be described thus: Antiproliferative activity against human OVCAR-5 cells assessed as cell growth inhibition at 10 uM incubated for 48 hrs by SRB assay relative to control. It is filed as functional. The following applies: read-out: GI. The procedure, abridged: (§1)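 Cells plated in 96-well plates at […] cells/well and preincubated 24 h at 37 °C, 5% CO2. Time-zero plates were TCA-fixed. Compound was diluted in medium with 50 µg/mL gentamicin and cells exposed for 48 h. Adherent cells fixed with 10% final TCA; suspension cells with 16% final TCA. Plates stained with 0.4% SRB in 1% acetic acid, dye solubilized in 10 mM Trizma, absorbance read at 515 nm. Percent growth calculated against time-zero and control.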
On to `Cc1nc2c(cnn2-c2ccccc2)c(=O)n1-c1ccc(/N=C2\C(=O)Nc3ccccc32)cc1`, for which the inhibition of growth at 10 µM is less than 15%.

The next experiment concerns NCI-H322M. As to the kind of experiment: Antiproliferative activity against human NCI-H322M cells assessed as cell growth inhibition at 10 uM incubated for 48 hrs by SRB assay relative to control. The format is functional. To be noted: read-out: GI. On the technique in general: In SRB staining, fixed cells bind dye roughly in proportion to their protein.
Turning to `Cc1nc2c(cnn2-c2ccccc2)c(=O)n1-c1ccc(/N=C2\C(=O)Nc3ccccc32)cc1`, the inhibition of growth at 10 µM was less than 15%.

The next experiment deals with COLO 205. As to the kind of experiment: Antiproliferative activity against human COLO 205 cells assessed as cell growth inhibition at 10 uM incubated for 48 hrs by SRB assay relative to control. The following applies: read-out: GI. The format is functional.
`Cc1nc2c(cnn2-c2ccccc2)c(=O)n1-c1ccc(/N=C2\C(=O)Nc3ccccc32)cc1`: the inhibition of growth at 10 µM is less than 15%.

In another experiment the test system is HT-29. As to the kind of experiment: Antiproliferative activity against human HT-29 cells assessed as cell growth inhibition at 10 uM incubated for 48 hrs by SRB assay relative to control. It is filed as functional. To be noted: read-out: GI. In short, it runs like this: as §1
Turning to `Cc1nc2c(cnn2-c2ccccc2)c(=O)n1-c1ccc(/N=C2\C(=O)Nc3ccccc32)cc1`, the inhibition of growth at 10 µM was less than 15%.

In the next experiment the test system is KM12. The experiment can be described thus: Antiproliferative activity against human KM12 cells assessed as cell growth inhibition at 10 uM incubated for 48 hrs by SRB assay relative to control. It is filed as functional. To be noted: read-out: GI. In short, it runs like this: as §1
Consider `Cc1nc2c(cnn2-c2ccccc2)c(=O)n1-c1ccc(/N=C2\C(=O)Nc3ccccc32)cc1`, for which the inhibition of growth at 10 µM was less than 15%.

The next experiment deals with SF-268. As to the kind of experiment: Antiproliferative activity against human SF-268 cells assessed as cell growth inhibition at 10 uM incubated for 48 hrs by SRB assay relative to control. The format is functional. The following applies: read-out: GI.
For the molecule `Cc1nc2c(cnn2-c2ccccc2)c(=O)n1-c1ccc(/N=C2\C(=O)Nc3ccccc32)cc1`, the inhibition of growth at 10 µM was less than 15%.

The subject of the next experiment is SF-295. As to the kind of experiment: Antiproliferative activity against human SF-295 cells assessed as cell growth inhibition at 10 uM incubated for 48 hrs by SRB assay relative to control. To be noted: read-out: GI. The format is functional. In short, it runs like this:
as §1
Take `Cc1nc2c(cnn2-c2ccccc2)c(=O)n1-c1ccc(/N=C2\C(=O)Nc3ccccc32)cc1`: the inhibition of growth at 10 µM came to 24.7%.

A further experiment relates to SNB-19. The experiment can be described thus: Antiproliferative activity against human SNB-19 cells assessed as cell growth inhibition at 10 uM incubated for 48 hrs by SRB assay relative to control. The format is functional. The following applies: read-out: GI. The procedure, abridged: (§2)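 Cells pre-incubated 24 h at 37°C, 5% CO2, then exposed to compound (DMSO stock diluted in medium with 50 µg/mL gentamicin) for 48 h. Adherent cells fixed with cold TCA (final 10%, 60 min, 4°C); suspension cells fixed with 16% TCA final. Stained with 0.4% SRB in 1% acetic acid for 10 min, dye solubilized in 10 mM Trizma base, absorbance read at 515 nm. Growth calculated against time-zero and untreated control plates.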
With `Cc1nc2c(cnn2-c2ccccc2)c(=O)n1-c1ccc(/N=C2\C(=O)Nc3ccccc32)cc1`, the inhibition of growth at 10 µM turned out to be 36%.

The test system of the next experiment is SNB-75. As to the kind of experiment: Antiproliferative activity against human SNB-75 cells assessed as cell growth inhibition at 10 uM incubated for 48 hrs by SRB assay relative to control. The following applies: read-out: GI. The format is functional. In short, it runs like this:
as §2
As for `Cc1nc2c(cnn2-c2ccccc2)c(=O)n1-c1ccc(/N=C2\C(=O)Nc3ccccc32)cc1`, the inhibition of growth at 10 µM is less than 15%.

The test system of another experiment is U-251. The experiment can be described thus: Antiproliferative activity against human U-251 cells assessed as cell growth inhibition at 10 uM incubated for 48 hrs by SRB assay relative to control. The following applies: read-out: GI. It is filed as functional. In short, it runs like this: as §2
For `Cc1nc2c(cnn2-c2ccccc2)c(=O)n1-c1ccc(/N=C2\C(=O)Nc3ccccc32)cc1`, the inhibition of growth at 10 µM came to 39.6%.

A further experiment relates to Malme-3M. As to the kind of experiment: Antiproliferative activity against human Malme-3M cells assessed as cell growth inhibition at 10 uM incubated for 48 hrs by SRB assay relative to control. It is filed as functional. To be noted: read-out: GI.
As for `Cc1nc2c(cnn2-c2ccccc2)c(=O)n1-c1ccc(/N=C2\C(=O)Nc3ccccc32)cc1`, the inhibition of growth at 10 µM is 23.1%.

Another experiment deals with SK-MEL-2. The experiment can be described thus: Antiproliferative activity against human SK-MEL-2 cells assessed as cell growth inhibition at 10 uM incubated for 48 hrs by SRB assay relative to control. It is filed as functional. To be noted: read-out: GI. In short, it runs like this:
as §1
`Cc1nc2c(cnn2-c2ccccc2)c(=O)n1-c1ccc(/N=C2\C(=O)Nc3ccccc32)cc1`: the inhibition of growth at 10 µM is less than 15%.

The subject of a further experiment is SK-MEL-28. The experiment can be described thus: Antiproliferative activity against human SK-MEL-28 cells assessed as cell growth inhibition at 10 uM incubated for 48 hrs by SRB assay relative to control. The format is functional. To be noted: read-out: GI. In short, it runs like this: as §1
For `Cc1nc2c(cnn2-c2ccccc2)c(=O)n1-c1ccc(/N=C2\C(=O)Nc3ccccc32)cc1`, the inhibition of growth at 10 µM was less than 15%.

A further experiment concerns UACC-257. The experiment can be described thus: Antiproliferative activity against human UACC-257 cells assessed as cell growth inhibition at 10 uM incubated for 48 hrs by SRB assay relative to control. It is filed as functional. The following applies: read-out: GI. The procedure, abridged:
as §2
For the molecule `Cc1nc2c(cnn2-c2ccccc2)c(=O)n1-c1ccc(/N=C2\C(=O)Nc3ccccc32)cc1`, the inhibition of growth at 10 µM was found to be 29.3%.

The test system of another experiment is IGROV-1. As to the kind of experiment: Antiproliferative activity against human IGROV-1 cells assessed as cell growth inhibition at 10 uM incubated for 48 hrs by SRB assay relative to control. It is filed as functional. The following applies: read-out: GI.
In the case of `Cc1nc2c(cnn2-c2ccccc2)c(=O)n1-c1ccc(/N=C2\C(=O)Nc3ccccc32)cc1`, the inhibition of growth at 10 µM was determined as 34.7%.

The subject of a further experiment is OVCAR-3. The experiment can be described thus: Antiproliferative activity against human OVCAR-3 cells assessed as cell growth inhibition at 10 uM incubated for 48 hrs by SRB assay relative to control. It is filed as functional. To be noted: read-out: GI. The procedure, abridged:
as §1
Regarding `Cc1nc2c(cnn2-c2ccccc2)c(=O)n1-c1ccc(/N=C2\C(=O)Nc3ccccc32)cc1`, the inhibition of growth at 10 µM was found to be 24.3%.

A further experiment concerns OVCAR-8. As to the kind of experiment: Antiproliferative activity against human OVCAR-8 cells assessed as cell growth inhibition at 10 uM incubated for 48 hrs by SRB assay relative to control. The format is functional. To be noted: read-out: GI.
Take `Cc1nc2c(cnn2-c2ccccc2)c(=O)n1-c1ccc(/N=C2\C(=O)Nc3ccccc32)cc1`: the inhibition of growth at 10 µM stood at 24.8%.
